Source: ChEMBL document CHEMBL1149086, “Antimalarial and antitumor evaluation of novel C-10 non-acetal dimers of 10beta-(2-hydroxyethyl)deoxoartemisinin” (J Med Chem, 2004)

Assays:
[1] = system: T47D; experiment: Concentration of the drug required to achieve 50% cytotoxicity against breast T-47D cancer cell line; format: cell-based; settings: human
[2] = system: NCI/ADR-RES; experiment: inhibition against breast NCI/ ADR-RES cancer cell line; format: functional; settings: Homo sapiens
[3] = system: T47D; experiment: inhibition against breast T-47D cancer cell line; format: functional; settings: Homo sapiens
[4] = system: HCC 2998; experiment: Concentration of the drug required to achieve 50% cytotoxicity against colon HCC2998 cancer cell line; format: cell-based; settings: human
[5] = system: CCRF-CEM; experiment: inhibition against leukemia CCRF-CEM cell line; format: functional; settings: Homo sapiens
[6] = system: CCRF-CEM; experiment: Concentration required to achieve total growth inhibition against leukemia CCRF-CEM cell line; format: functional; settings: Homo sapiens
[7] = system: RPMI-8226; experiment: inhibition against leukemia RPMI-8226 cell line; format: functional; settings: Homo sapiens
[8] = system: SW-620; experiment: Concentration required to achieve total growth inhibition against colon SW-620 cancer cell line; format: functional; settings: Homo sapiens
[9] = system: SW-620; experiment: Concentration of the drug required to achieve 50% cytotoxicity against colon SW-620 cancer cell line; format: cell-based; settings: human
[10] = system: HCT-116; experiment: Concentration of the drug required to achieve 50% cytotoxicity against colon HCT116 cancer cell line; format: cell-based; settings: human
[11] = system: HT-29; experiment: Concentration required to achieve total growth inhibition against colon HT-29 cancer cell line; format: functional; settings: Homo sapiens
[12] = system: HCT-15; experiment: Concentration of the drug required to achieve 50% cytotoxicity against colon HCT-15 cancer cell line; format: cell-based; settings: human
[13] = system: PC-3; experiment: Concentration required to achieve total growth inhibition against prostate PC-3 cell line; format: functional; settings: Homo sapiens
[14] = system: LOX IMVI; experiment: Concentration required to achieve total growth inhibition against melanoma LOX IMVI cell line; format: functional; settings: Homo sapiens
[15] = system: SW-620; experiment: inhibition against colon SW-620 cancer cell line; format: functional; settings: Homo sapiens
[16] = system: HT-29; experiment: inhibition against colon HT-29 cancer cell line; format: functional; settings: Homo sapiens
[17] = system: Malme-3M; experiment: inhibition against melanoma MALME-3M cell line; format: functional; settings: Homo sapiens
[18] = system: UACC-62; experiment: Concentration required to achieve total growth inhibition against melanoma UACC-62 cell line; format: functional; settings: Homo sapiens
[19] = system: SR; experiment: inhibition against leukemia SR cell line; format: functional; settings: Homo sapiens
[20] = system: HL-60; experiment: inhibition against leukemia HL-60(TB) cell line; format: functional; settings: Homo sapiens
[21] = system: MCF7; experiment: inhibition against breast MCF-7 cancer cell line; format: functional; settings: Homo sapiens
[22] = system: NCI/ADR-RES; experiment: Concentration required to achieve total growth inhibition against breast NCI/ ADR-RES cancer cell line; format: functional; settings: Homo sapiens
[23] = system: KM12; experiment: inhibition against colon KM12 cancer cell line; format: functional; settings: Homo sapiens
[24] = system: Malme-3M; experiment: Concentration required to achieve total growth inhibition against melanoma MALME-3M cell line; format: functional; settings: Homo sapiens
[25] = system: SR; experiment: Concentration required to achieve total growth inhibition against leukemia SR cell line; format: functional; settings: Homo sapiens
[26] = system: SR; experiment: Concentration of the drug required to achieve 50% cytotoxicity against leukemia SR cell line; format: cell-based; settings: human
[27] = system: CCRF-CEM; experiment: Concentration of the drug required to achieve 50% cytotoxicity against leukemia HL-60(TB) cell line; format: cell-based; settings: human
[28] = system: MCF7; experiment: Concentration required to achieve total growth inhibition against breast MCF-7 cancer cell line; format: functional; settings: Homo sapiens
[29] = system: HCC 2998; experiment: inhibition against colon HCC2998 cancer cell line; format: functional; settings: Homo sapiens
[30] = system: HCT-116; experiment: Concentration required to achieve total growth inhibition against colon HCT116 cancer cell line; format: functional; settings: Homo sapiens
[31] = system: HCC 2998; experiment: Concentration required to achieve total growth inhibition against colon HCC2998 cancer cell line; format: functional; settings: Homo sapiens
[32] = system: HL-60; experiment: Inhibitory concentration against HL60 cells; format: functional, cell-based; settings: Homo sapiens
Summary of the method: (§1)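 HL60 (2.5 × 10⁴/well) or Jurkat (1 × 10⁵/well) in RPMI-1640 with 10% FBS and 1% L-glutamine, 5% CO2, 37 °C. Exposed to 10⁻¹⁰–10⁻⁴ M for 72 h, final DMSO below 0.5% v/v. [3H]-thymidine (0.5 μCi) added for the final 24 h. Incorporation counted by β-scintillation.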

[33] = system: RPMI-8226; experiment: Concentration of the drug required to achieve 50% cytotoxicity against leukemia RPMI-8226 cell line; format: cell-based; settings: human
[34] = system: Malme-3M; experiment: Concentration of the drug required to achieve 50% cytotoxicity against melanoma MALME-3M cell line; format: cell-based; settings: human
[35] = system: COLO 205; experiment: Concentration of the drug required to achieve 50% cytotoxicity against colon COLO 205 cancer cell line; format: cell-based; settings: human
[36] = system: SK-MEL-5; experiment: Concentration of the drug required to achieve 50% cytotoxicity against melanoma SK-MEL-5 cell line; format: cell-based; settings: human
[37] = system: MCF7; experiment: Concentration of the drug required to achieve 50% cytotoxicity against breast MCF-7 cancer cell line; format: cell-based; settings: human
[38] = system: COLO 205; experiment: Concentration required to achieve total growth inhibition against colon COLO 205 cancer cell line; format: functional; settings: Homo sapiens
[39] = system: HT-29; experiment: Concentration of the drug required to achieve 50% cytotoxicity against colon HT-29 cancer cell line; format: cell-based; settings: human
[40] = system: RPMI-8226; experiment: Concentration required to achieve total growth inhibition against leukemia RPMI-8226 cell line; format: functional; settings: Homo sapiens
[41] = system: KM12; experiment: Concentration required to achieve total growth inhibition against colon KM12 cancer cell line; format: functional; settings: Homo sapiens
[42] = system: UACC-62; experiment: inhibition against melanoma UACC-62 cell line; format: functional; settings: Homo sapiens
[43] = system: SK-MEL-5; experiment: inhibition against melanoma SK-MEL-5 cell line; format: functional; settings: Homo sapiens
[44] = system: CCRF-CEM; experiment: Concentration of the drug required to achieve 50% cytotoxicity against leukemia CCRF-CEM cell line; format: cell-based; settings: human
[45] = system: NCI/ADR-RES; experiment: Concentration of the drug required to achieve 50% cytotoxicity against breast NCI/ ADR-RES cancer cell line; format: cell-based; settings: human
[46] = system: UACC-62; experiment: Concentration of the drug required to achieve 50% cytotoxicity against melanoma UACC-62 cell line; format: cell-based; settings: human
[47] = system: K562; experiment: Concentration required to achieve total growth inhibition against leukemia K-562 cell line; format: functional; settings: Homo sapiens
[48] = system: COLO 205; experiment: inhibition against colon COLO 205 cancer cell line; format: functional; settings: Homo sapiens
[49] = system: LOX IMVI; experiment: inhibition against melanoma LOX IMVI cell line; format: functional; settings: Homo sapiens
[50] = system: LOX IMVI; experiment: Concentration of the drug required to achieve 50% cytotoxicity against melanoma LOX IMVI cell line; format: cell-based; settings: human
[51] = system: PC-3; experiment: inhibition against prostate PC-3 cell line; format: functional; settings: Homo sapiens
[52] = system: HCT-15; experiment: Concentration required to achieve total growth inhibition against colon HCT-15 cancer cell line; format: functional; settings: Homo sapiens
[53] = system: K562; experiment: inhibition against leukemia K-562 cell line; format: functional; settings: Homo sapiens
[54] = system: KM12; experiment: Concentration of the drug required to achieve 50% cytotoxicity against colon KM12 cancer cell line; format: cell-based; settings: human
[55] = system: MOLT-4; experiment: Concentration of the drug required to achieve 50% cytotoxicity against leukemia MOLT-4 cell line; format: cell-based; settings: human
[56] = system: SK-MEL-5; experiment: Concentration required to achieve total growth inhibition against melanoma SK-MEL-5 cell line; format: functional; settings: Homo sapiens
[57] = system: HCT-116; experiment: inhibition against colon HCT116 cancer cell line; format: functional; settings: Homo sapiens
[58] = system: Jurkat; experiment: Inhibitory concentration against Jurkat cells; format: functional, cell-based; settings: Homo sapiens; summary of the method: as §1
[59] = system: T47D; experiment: Concentration required to achieve total growth inhibition against breast T-47D cancer cell line; format: functional; settings: Homo sapiens
[60] = system: HL-60; experiment: Concentration required to achieve total growth inhibition against leukemia HL-60(TB) cell line; format: functional; settings: Homo sapiens
[61] = system: PC-3; experiment: Concentration of the drug required to achieve 50% cytotoxicity against prostate PC-3 cell line; format: cell-based; settings: human
[62] = system: HCT-15; experiment: inhibition against colon HCT-15 cancer cell line; format: functional; settings: Homo sapiens
[63] = system: MOLT-4; experiment: Concentration required to achieve total growth inhibition against leukemia MOLT-4 cell line; format: functional; settings: Homo sapiens
[64] = system: Plasmodium falciparum; experiment: In vitro antimalarial activity against Plasmodium falciparum HB3 by [3H]hypoxanthine uptake; format: functional, organism-based
[65] = system: MOLT-4; experiment: inhibition against leukemia MOLT-4 cell line; format: functional; settings: Homo sapiens

COP(=O)(OCC[C@H]1O[C@@H]2OC3(C)CC[C@H]4[C@H](C)CC[C@@H]([C@H]1C)[C@@]24OO3)OCC[C@H]1O[C@@H]2OC3(C)CC[C@H]4[C@H](C)CC[C@@H]([C@H]1C)[C@@]24OO3 (single isomer, unassigned)
LC50 [1]: 25.6 µM | GI50 [2]: 0.994 µM | GI50 [3]: < 0.01 µM | LC50 [4]: 52.9 µM | GI50 [5]: 0.769 µM | TGI [6]: 30 µM | GI50 [7]: < 0.01 µM | TGI [8]: 12.6 µM | LC50 [9]: 40 µM | LC50 [10]: > 100 µM | TGI [11]: 12.6 µM | LC50 [12]: 38.7 µM | TGI [13]: 18.8 µM | TGI [14]: 16.4 µM | GI50 [15]: < 0.01 µM | GI50 [16]: < 0.01 µM | GI50 [17]: 0.0474 µM | TGI [18]: 18.4 µM | GI50 [19]: < 0.01 µM | GI50 [20]: < 0.01 µM | GI50 [21]: 0.0503 µM | TGI [22]: 22.1 µM | GI50 [23]: < 0.01 µM | TGI [24]: 32.6 µM | TGI [25]: 2.84 µM | LC50 [26]: > 100 µM | LC50 [27]: 20 µM | TGI [28]: 18.3 µM | GI50 [29]: 1.25 µM | TGI [30]: 32.6 µM | TGI [31]: 16.4 µM | IC50 [32]: 0.143 µM | LC50 [33]: > 100 µM | LC50 [34]: > 100 µM | LC50 [35]: 2.59 µM | LC50 [36]: 38.9 µM | LC50 [37]: 72.2 µM | TGI [38]: 0.21 µM | LC50 [39]: 40 µM | TGI [40]: 13.7 µM | TGI [41]: 12.6 µM | GI50 [42]: 0.486 µM | GI50 [43]: 0.199 µM | LC50 [44]: 100 µM | LC50 [45]: 75.5 µM | LC50 [46]: 42.9 µM | TGI [47]: 1.17 µM | GI50 [48]: < 0.01 µM | GI50 [49]: < 0.01 µM | LC50 [50]: 52.9 µM | GI50 [51]: < 0.01 µM | TGI [52]: 14.4 µM | GI50 [53]: < 0.01 µM | LC50 [54]: 40 µM | LC50 [55]: 33.5 µM | TGI [56]: 15.2 µM | GI50 [57]: 1.85 µM | IC50 [58]: 7.7 µM | TGI [59]: < 10 µM | TGI [60]: 1 µM | LC50 [61]: 70.3 µM | GI50 [62]: < 0.01 µM | TGI [63]: 9.8 µM | IC50 [64]: 0.09 nM | GI50 [65]: < 0.01 µM
